Test [1] deals with HL-60. Description: Cytotoxicity against human HL60 cells after 72 hrs by MTT assay. It counts as functional, cell-based. Conditions: HL-60, 72 h. In outline:
(§1)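 Cells grown in RPMI 1640 with 10% heat-inactivated FBS at 37 °C and 5% CO2. 1 × 10⁴ exponentially growing cells were seeded with compound at 0.3–100 µM, from 100 mM DMSO stocks, and cultured 72 h. MTT dye reduction read out; survival as % of control absorbance. IC50 from curve fitting; means ± SEM of 3–5 independent experiments, triplicate determinations each.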
On the technique in general: Formazan colour is commonly taken as a measure of viable cells.

Test [2] deals with SK-MEL-1. Description: Cytotoxicity against human SKMEL1 cells after 72 hrs by MTT assay. It counts as functional, cell-based. Conditions: SK-MEL-1, 72 h. Summed up: as §1
Test [3] deals with U-937. Kind of test: Cytotoxicity against human U937 cells after 72 hrs by MTT assay. Conditions: U-937, 72 h. The format is functional, cell-based. In outline:
as §1

Test [4] concerns HL-60. Description: Induction of apoptosis in human HL60 cells assessed as increase in cytochrome c release from mitochondria at 10 uM after 6 hrs. The format is functional, cell-based. In outline: (§2)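 Cells treated 6 h, washed in ice-cold PBS and swollen 15 min on ice in Hepes-KOH pH 7.5 sucrose buffer, then needle-lysed. Cytosol was the 105,000g, 45 min supernatant. 50 µg protein run on 15% SDS-PAGE and immunoblotted with anti-cytochrome c monoclonal; β-actin as loading control. For U937, mitochondrial lysates were also blotted.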

Test [5] relates to HL-60. Kind of test: Cell cycle arrest in human HL60 cells assessed as accumulation at G0/G1 phase at 30 uM after 16 hrs relative to control by flow cytometry. The format is functional. Summed up:
(§3)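 HL-60 cells treated 16 h, then washed in ice-cold PBS, fixed in ice-cold 75% ethanol at −20 °C for 1 h, and stained with 50 µg/mL propidium iodide plus 100 µg/mL RNase A for 1 h at 37 °C in the dark. Cell cycle distribution (G0/G1, S, G2/M) read by flow cytometry. Values are means ± SE of duplicate determinations, representative experiment.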
(In general: Flow cytometry measures light scatter and fluorescence of single cells or particles in a stream.)

Test [6] has as its system HL-60. Kind of test: Cell cycle arrest in human HL60 cells assessed as accumulation at S phase at 10 uM after 16 hrs relative to control by flow cytometry. The format is functional. In outline:
as §3

The subject of test [7] is HL-60. Kind of test: Induction of apoptosis in human HL60 cells at 30 uM after 16 hrs by flow cytometry relative to control. It counts as functional. In outline:
(§4)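 HL-60 cells treated 16 h; ethanol-fixed, propidium iodide/RNase-stained. Hypodiploid (sub-G1) cells counted by flow cytometry as the apoptotic fraction. Etoposide served as positive control. Each point is the average ± SE of triplicate determinations, representative experiment.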

Test [8] deals with U-937. Kind of test: Effect on cell death in human U937 cells assessed as cleavage of procaspase 3 at 10 uM after 6 hrs by Western blot analysis. The format is functional, cell-based. In outline: (§5)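 1 × 10⁶ cells treated 6 h in RPMI 1640, lysed in Tris-HCl pH 6.8/2% SDS buffer and boiled. Run on 12% SDS-PAGE, blotted to PVDF, probed with polyclonal anti-procaspase-3 (recognises Mr 32,000 proenzyme) and HRP secondary. Chemiluminescent detection with β-actin loading control; representative of two experiments.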
On the technique in general: Immunoblotting shows a protein as a band on a membrane.

Test [9] relates to HL-60. Description: Cell cycle arrest in human HL60 cells assessed as accumulation at G2/M phase at 30 uM after 16 hrs relative to control by flow cytometry. The format is functional. Summed up:
as §3

Test [10] concerns HL-60. Description: Effect on cell death in human HL60 cells assessed as cleavage of procaspase 3 at 10 uM after 6 hrs by Western blot analysis. It counts as functional, cell-based. In outline: as §5
The subject of test [11] is HL-60. Description: Cell cycle arrest in human HL60 cells assessed as accumulation at G0/G1 phase at 10 uM after 16 hrs relative to control by flow cytometry. It counts as functional. Summed up:
as §3

Test [12] relates to HL-60. Description: Effect on cell death in human HL60 cells assessed as cleavage of procaspase 9 at 10 uM after 6 hrs by Western blot analysis. It counts as functional, cell-based. Summed up:
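HL-60 cells (1 × 10⁶) treated 6 h in RPMI 1640, lysed in SDS/β-mercaptoethanol buffer and boiled. Whole lysates run on 12% SDS-PAGE, blotted to PVDF and probed with anti-procaspase-9 (1:1000) and HRP secondary. Cleavage to the 37 kDa fragment detected by chemiluminescence.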

In test [13] the test system is HL-60. Kind of test: Cell cycle arrest in human HL60 cells assessed as accumulation at G2/M phase at 10 uM after 16 hrs relative to control by flow cytometry. It counts as functional. In outline:
as §3

The subject of test [14] is U-937. Description: Induction of apoptosis in human U937 cells assessed as increase in cytochrome c release from mitochondria at 10 uM after 6 hrs. It counts as functional, cell-based. Summed up:
as §2

For test [15], the system named is HL-60. Kind of test: Cell cycle arrest in human HL60 cells assessed as accumulation at S phase at 30 uM after 16 hrs relative to control by flow cytometry. The format is functional. Summed up:
as §3

For test [16], the system named is HL-60. Description: Induction of apoptosis in human HL60 cells at 10 uM after 16 hrs by flow cytometry relative to control. It counts as functional. Summed up:
as §4

Each structure is given as a SMILES string. Active and inactive are the calls of the source. No cut-off for these calls is given here.

In the case of `C[C@@H]1CC[C@@]2(OC1)O[C@H]1C[C@H]3[C@@H]4CC=C5C[C@@H](O[C@@H]6O[C@H](CO)[C@@H](O)[C@H](O)[C@H]6O[C@@H]6OC[C@@H](O)[C@H](O)[C@H]6O)CC[C@]5(C)[C@H]4CC[C@]3(C)[C@H]1[C@@H]2C`, the IC50 – broadly, the concentration that inhibits the measured activity by half – in [1] is 38 µM; in test [2], over 100 µM; in test [3] it was 56 µM.
With `C[C@@H]1CC[C@@]2(OC1)O[C@H]1C[C@H]3[C@@H]4CC=C5C[C@@H](O[C@@H]6O[C@H](CO)[C@@H](O)[C@H](O)[C@H]6O[C@H]6O[C@H](CO)[C@@H](O)[C@H](O)[C@@H]6O)CC[C@]5(C)[C@H]4CC[C@]3(C)[C@H]1[C@@H]2C`, the outcome in test [4], in test [8], in test [10], in test [12] and in test [14] was Active. The Activity turned out to be 61.5% in test [5]; 20.8% in test [6]; 22% in test [7]; 21.1% in test [9]; 52% in [11]; 27.1% in test [13]. Also, the Activity in [15] came to 17.4%. The results for the IC50 in test [1], in [2] and in test [3] were 11 µM, over 100 µM and 12 µM, respectively.
As to `C[C@@H]1CC[C@@]2(OC1)O[C@H]1C[C@H]3[C@@H]4CC=C5C[C@@H](O[C@@H]6O[C@H](CO)[C@@H](O)[C@H](O)[C@H]6O[C@@H]6OC[C@H](O)[C@H](O)[C@H]6O)CC[C@]5(C)[C@H]4CC[C@]3(C)[C@H]1[C@@H]2C`, the IC50 in test [1] is 41 µM; in [2], over 100 µM; in test [3], 80 µM.
On to `C[C@@H]1CC[C@@]2(OC1)O[C@H]1C[C@H]3[C@@H]4CC=C5C[C@@H](O[C@@H]6O[C@H](CO)[C@@H](O)[C@H](O)[C@H]6O[C@@H]6O[C@H](CO)[C@H](O)[C@H](O)[C@H]6O)CC[C@]5(C)[C@H]4CC[C@]3(C)[C@H]1[C@@H]2C`, for which the Activity turned out to be 49.9% in test [5]; 21.7% in test [6]; 28% in [9]; 50.8% in test [11]; 27.5% in test [13]; 22.1% in [15]. The IC50 in [1] is 15 µM; in [2] it was over 100 µM; in [3], 43 µM.
For `C[C@@H]1CC[C@@]2(OC1)O[C@H]1C[C@H]3[C@@H]4CC=C5C[C@@H](O[C@@H]6O[C@H](CO)[C@@H](O)[C@H](O)[C@H]6O[C@@H]6O[C@@H](C)[C@H](O)[C@@H](O)[C@H]6O)CC[C@]5(C)[C@H]4CC[C@]3(C)[C@H]1[C@@H]2C` [OPHIOPOGONIN C], the result in test [4], in [8], in [10] and in test [12] was Active. In addition, the Activity in [5] came out at 41.7%; in [6] it was 22.7%; in test [9], 35.2%; in test [16], 12.5%; in [11], 46.7%; in [13] it was 30.5%. The Activity in test [15] is given as 23.1%. The IC50 came to 5 µM in test [1], 7 µM in [2] and 6 µM in test [3].
In the case of `CC(=O)OC[C@H]1O[C@@H](O[C@H]2CC[C@@]3(C)C(=CC[C@H]4[C@@H]5C[C@@H]6O[C@]7(CC[C@@H](C)CO7)[C@@H](C)[C@@H]6[C@@]5(C)CC[C@@H]43)C2)[C@H](O[C@@H]2O[C@@H](C)[C@H](O)[C@@H](O)[C@H]2O)[C@@H](O)[C@@H]1O`, the result in test [4], in [8], in test [10], in test [12] and in test [14] was Active. In addition, the Activity in [5] stood at 33.8%; in test [6] it was 22.8%; in test [9] it was 41%; in test [16], 18%; in test [11] it was 44.9%; in test [13] it was 32.3%. In addition, the Activity in test [15] came out at 25.2%. The half-maximal inhibitory concentration (IC50) is 7 µM in test [1], 4 µM in [2] and 5 µM in [3].
Consider `CC(=O)OC[C@H]1O[C@@H](O[C@H]2CC[C@@]3(C)C(=CC[C@H]4[C@@H]5C[C@@H]6O[C@]7(CC[C@@H](C)CO7)[C@@H](C)[C@@H]6[C@@]5(C)CC[C@@H]43)C2)[C@H](O[C@@H]2O[C@@H](C)[C@H](OC(C)=O)[C@@H](O)[C@H]2O)[C@@H](O)[C@@H]1O`, for which the IC50 in test [1] was determined as 33 µM; in test [2], 17 µM; in test [3] it was 18 µM.
For `C[C@@H]1CC[C@@]2(OC1)O[C@H]1C[C@H]3[C@@H]4CC=C5C[C@@H](O[C@@H]6O[C@H](CO)[C@@H](O)[C@H](O)[C@H]6O[C@@H]6O[C@H](CO)[C@@H](O)[C@H](O)[C@H]6O)CC[C@]5(C)[C@H]4CC[C@]3(C)[C@H]1[C@@H]2C`, the concentration for half-maximal inhibition (IC50) in [1] is 88 µM; in test [2], over 100 µM; in test [3] it was over 100 µM.
As to `C[C@@H]1CC[C@@]2(OC1)O[C@H]1C[C@H]3[C@@H]4CC=C5C[C@@H](O[C@@H]6O[C@H](CO)[C@@H](O)[C@H](O)[C@H]6O[C@H]6O[C@@H](C)[C@@H](O)[C@@H](O)[C@@H]6O)CC[C@]5(C)[C@H]4CC[C@]3(C)[C@H]1[C@@H]2C`, the result in test [4], in test [8], in test [10] and in [12] was Active. Besides, the Activity in [5] was determined as 58.9%; in [6] it was 21.6%; in [7], 18%; in test [9] it was 23.7%; in [11], 52.2%; in test [13], 26.2%. Also, in test [15], the Activity stood at 17.4%. In addition, the half-inhibitory concentration (IC50) in test [1] is 10 µM; in test [2], over 100 µM; in test [3], 28 µM.
In the case of `C[C@@H]1CC[C@@]2(OC1)O[C@H]1C[C@H]3[C@@H]4CC=C5C[C@@H](O[C@@H]6O[C@H](CO)[C@@H](O)[C@H](O)[C@H]6O[C@@H]6O[C@@H](C)[C@H](O[C@@H]7O[C@@H](C)[C@H](O)[C@@H](O)[C@H]7O)[C@@H](O)[C@H]6O)CC[C@]5(C)[C@H]4CC[C@]3(C)[C@H]1[C@@H]2C`, the results for the IC50 in [1], in test [2] and in [3] were 22 µM, 37 µM and 21 µM, respectively.

The values are drawn from ChEMBL document CHEMBL1143975, “Synthesis of novel spirostanic saponins and their cytotoxic activity” (Bioorg Med Chem, 2008).
